From ChEMBL document CHEMBL2086346, “New artesunic acid homodimers: potent reversal agents of multidrug resistance in leukemia cells” (Bioorg Med Chem, 2012)

Tests used:
CCRF-CEM [1] = test: Selectivity ratio of IC50 for human CEM/ADR5000 cells to IC50 for human CCRF-CEM cells; format: functional
[2] = Cytotoxicity against human CEM/ADR5000 by CCK-8 assay; format: functional
Method in brief: (§1)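 CCRF-CEM or P-glycoprotein-overexpressing CEM/ADR5000 leukemia cells in RPMI1640. CEM/ADR5000 maintained by treatment with 5000 ng/mL doxorubicin every other week for three days. Viability by CCK-8: reagent added, 3 h at 37 °C, absorbance 450 nm. IC50 from dose–response curves. At least two independent experiments, each with 6 parallel measurements (12 values per concentration), mean ± SEM.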

CCRF-CEM [3] = test: Cytotoxicity against human CCRF-CEM cells by CCK-8 assay; format: functional, cell-based; method in brief: as §1

C[C@H]1[C@H](OC(=O)CCC(=O)NCCCNC(=O)CCC(=O)O[C@@H]2O[C@@H]3O[C@@]4(C)CC[C@H]5[C@H](C)CC[C@@H]([C@H]2C)[C@@]35OO4)O[C@@H]2O[C@@]3(C)CC[C@H]4[C@H](C)CC[C@@H]1[C@@]24OO3
Ratio IC50 (CCRF-CEM [1]): 0.17
IC50 [2]: 200 nM

C[C@H]1[C@H](OC(=O)CCC(=O)NCC(O)CNC(=O)CCC(=O)O[C@@H]2O[C@@H]3O[C@@]4(C)CC[C@H]5[C@H](C)CC[C@@H]([C@H]2C)[C@@]35OO4)O[C@@H]2O[C@@]3(C)CC[C@H]4[C@H](C)CC[C@@H]1[C@@]24OO3 (some centres not stated)
Ratio IC50 (CCRF-CEM [1]): 0.56
IC50 (CCRF-CEM [3]): 2160 nM
IC50 [2]: 1210 nM

C[C@H]1[C@H](OC(=O)CCC(=O)NCc2cccc(CNC(=O)CCC(=O)O[C@@H]3O[C@@H]4O[C@@]5(C)CC[C@H]6[C@H](C)CC[C@@H]([C@H]3C)[C@@]46OO5)c2)O[C@@H]2O[C@@]3(C)CC[C@H]4[C@H](C)CC[C@@H]1[C@@]24OO3
Ratio IC50 (CCRF-CEM [1]): 0.94
IC50 (CCRF-CEM [3]): 1600 nM
IC50 [2]: 1510 nM

C[C@H]1[C@H](OC(=O)CCC(=O)NCCCCCCCCNC(=O)CCC(=O)O[C@@H]2O[C@@H]3O[C@@]4(C)CC[C@H]5[C@H](C)CC[C@@H]([C@H]2C)[C@@]35OO4)O[C@@H]2O[C@@]3(C)CC[C@H]4[C@H](C)CC[C@@H]1[C@@]24OO3
Ratio IC50 (CCRF-CEM [1]): 1.03
IC50 (CCRF-CEM [3]): 2940 nM
IC50 [2]: 3040 nM

C[C@@H]1CC[C@H]2[C@@H](C)C(=O)O[C@@H]3O[C@@]4(C)CC[C@@H]1[C@]32OO4 [ARTEMISININ]
Ratio IC50 (CCRF-CEM [1]): 0.73

C[C@H]1[C@H](OC(=O)CCC(=O)O)O[C@@H]2O[C@@]3(C)CC[C@H]4[C@H](C)CC[C@@H]1[C@@]24OO3 [ARTESUNATE]
Ratio IC50 (CCRF-CEM [1]): 0.67
IC50 [2]: 1200 nM

COc1cccc2c1C(=O)c1c(O)c3c(c(O)c1C2=O)C[C@@](O)(C(=O)CO)C[C@@H]3O[C@H]1C[C@H](N)[C@H](O)[C@H](C)O1 [DOXORUBICIN]
Ratio IC50 (CCRF-CEM [1]): >140
IC50 (CCRF-CEM [3]): 37 nM
IC50 [2]: > 5200 nM
